In ChEMBL document CHEMBL3867429, “Euphorbesulins A-P, Structurally Diverse Diterpenoids from Euphorbia esula” (J Nat Prod, 2016):
pIC50: −log10 of the molar value.

System: Plasmodium falciparum
Assay: Antimalarial activity against chloroquine-resistant Plasmodium falciparum Dd2 after 72 hrs by SYBR green-based fluorescence assay
Type: functional
Conditions: Dd2, 72 h
Procedure, shortened: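 Growth-inhibition assay of the chloroquine-resistant P. falciparum Dd2 strain over 72 h, read by SYBR Green fluorescence and run under a slightly modified published protocol. Artemisinin served as positive control.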

SMILES | pIC50
C=C1[C@H](OC(=O)c2ccccc2)[C@@H](O)[C@@H](OC(C)=O)C(C)(C)/C=C/[C@H](C)C(=O)[C@@]2(OC(C)=O)C[C@@](C)(OC(C)=O)[C@H](OC(C)=O)[C@@H]2[C@H]1OC(C)=O | < 5.00
C=C1[C@H](OC(C)=O)[C@@H](OC(C)=O)[C@@H](OC(C)=O)C(C)(C)/C=C/[C@H](C)C(=O)[C@]2(OC(C)=O)[C@H]([C@@H](OC(C)=O)[C@@H](C)[C@H]2O)[C@H]1OC(=O)c1ccccc1 | < 5.30
C=C1[C@H](OC(=O)c2ccccc2)[C@@H](OC(C)=O)[C@@H](OC(C)=O)C(C)(C)/C=C/[C@H](C)C(=O)[C@]2(OC(C)=O)[C@H]([C@@H](OC(C)=O)[C@](C)(O)[C@H]2O)[C@H]1OC(=O)c1ccccc1 | < 5.30
C=C1C[C@]2(O)C(=O)C(C)(C)C[C@H]2[C@@](C)(O)C(=O)[C@@]2(O)C[C@H](C)[C@H](OC(=O)c3ccccc3)[C@@H]2[C@H]1OC(=O)[C@H](C)C(C)C | 5.62
C=C1[C@H](OC(=O)c2ccccc2)[C@@H](OC(C)=O)[C@@H](OC(C)=O)C(C)(C)/C=C/[C@H](C)C(=O)[C@@]2(OC(C)=O)C[C@H](C)[C@H](OC(C)=O)[C@@H]2[C@H]1OC(=O)c1ccccc1 | 6.92
C=C1[C@H](OC(=O)c2ccccc2)[C@@H](O)[C@@H](OC(C)=O)C(C)(C)/C=C/[C@H](C)C(=O)[C@@]2(OC(C)=O)C[C@H](C)[C@H](OC(C)=O)[C@@H]2[C@H]1OC(C)=O | < 5.30
C=C1[C@H](OC(C)=O)[C@@H](OC(C)=O)[C@@H](OC(C)=O)C(C)(C)/C=C/[C@H](C)C(=O)[C@]2(O)[C@H]([C@@H](OC(C)=O)[C@@H](C)[C@H]2OC(C)=O)[C@H]1OC(=O)c1ccccc1 | < 5.30
C=C1C[C@]2(O)C(=O)C(C)(C)C[C@H]2[C@@](C)(O)C(=O)[C@@]2(O)C[C@H](C)[C@H](OC(=O)c3ccccc3)[C@@H]2[C@H]1OC(C)=O | < 5.30
C=C1[C@H](OC(C)=O)[C@@H](OC(C)=O)[C@@H](OC(C)=O)C(C)(C)/C=C/[C@H](C)C(=O)[C@@]2(OC(C)=O)C[C@@](C)(OC(C)=O)[C@H](OC(=O)c3ccccc3)[C@@H]2[C@H]1OC(C)=O | < 5.30
C[C@@H]1CC[C@H]2[C@@H](C)C(=O)O[C@@H]3O[C@@]4(C)CC[C@@H]1[C@]32OO4 [ARTEMISININ] | 8.15
C=C1[C@H](OC(C)=O)[C@@H](OC(C)=O)[C@@H](OC(C)=O)C(C)(C)/C=C/[C@H](C)C(=O)[C@]2(OC(C)=O)[C@H]([C@@H](OC(=O)c3ccccc3)[C@@H](C)[C@H]2O)[C@H]1OC(C)=O | < 5.30
C=C1C[C@]2(O)C(=O)C(C)(C)C[C@H]2[C@@](C)(O)C(=O)[C@@]2(O)C[C@H](C)[C@H](OC(=O)c3ccccc3)[C@@H]2[C@H]1OC(=O)c1ccccc1 | < 5.30
